≈ marks a conversion by molar mass, not a printed value.
What was measured:
Escherichia coli = experiment: Minimum inhibitory concentration against EC14 strain Escherichia coli; assay type: functional
Klebsiella pneumoniae = experiment: Minimum inhibitory concentration against X68 strain of Klebsiella pneumoniae; assay type: functional
Streptococcus pneumoniae [1] = experiment: Minimum inhibitory concentration against park strain of Streptococcus pneumoniae
[2] = Minimum inhibitory concentration against N9 strain of Shigella sonnei; assay type: functional
[3] = Minimum inhibitory concentration against sens CL strain of Haemophilus influenzae; assay type: functional
[4] = system: Staphylococcus epidermidis; experiment: Minimum inhibitory concentration against 222 strain of Staphylococcus epidermidis; assay type: functional
Staphylococcus aureus [5] = experiment: Minimum inhibitory concentration against V41 strain of Staphylococcus aureus; assay type: functional
Klebsiella aerogenes = experiment: Minimum inhibitory concentration against EB17 strain of Enterobacter aerogenes; assay type: functional
Staphylococcus aureus [6] = experiment: Minimum inhibitory concentration against S13E strain of Staphylococcus aureus; assay type: functional
Streptococcus pyogenes [7] = experiment: Minimum inhibitory concentration against C203 strain of Streptococcus pyogenes
Staphylococcus aureus [8] = experiment: Minimum inhibitory concentration against X1.1 strain of Staphylococcus aureus; assay type: functional
Streptococcus pyogenes [9] = experiment: Minimum inhibitory concentration against Streptococcus pyogenes C203; assay type: functional
Salmonella = experiment: Minimum inhibitory concentration against X514 strain of Salmonella; assay type: functional
[10] = Minimum inhibitory concentration against res 76 strain of Haemophilus influenzae; assay type: functional
Streptococcus pneumoniae [11] = experiment: Minimum inhibitory concentration against Park strain of Streptococcus pneumoniae
Staphylococcus aureus [12] = experiment: Minimum inhibitory concentration against 3055 strain of Staphylococcus aureus
[13] = system: Staphylococcus epidermidis; experiment: Minimum inhibitory concentration against Epil strain of Staphylococcus epidermidis; assay type: functional
[14] = Oral bioavailability in mouse; assay type: ADME, organism-based; details: in vivo
In short: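 Male Cox mice given water and liquid diet overnight; 20 mg/kg in saline (2 mg/mL) sc or orally; urine from collection cages plus bladder contents over 2 h; activity by agar well assay with Bacillus subtilis ATCC 6633. Bioavailability from percent dose excreted in urine after oral vs parenteral dosing.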

Streptococcus pyogenes [15] = experiment: Minimum inhibitory concentration against C203 strain of Streptococcus pyogenes; remark: listed apart in the source

Row | Structure (SMILES) | MIC (Escherichia coli) [µg/mL] | MIC (Klebsiella pneumoniae) [µg/mL] | MIC (Streptococcus pneumoniae [1]) [µg/mL] | MIC [2] [µg/mL] | MIC [3] [µg/mL] | MIC [4] [µg/mL] | MIC (Staphylococcus aureus [5]) [µg/mL] | MIC (Klebsiella aerogenes) [µg/mL] | MIC (Staphylococcus aureus [6]) [µg/mL] | MIC (Streptococcus pyogenes [7]) [µg/mL] | MIC (Staphylococcus aureus [8]) [µg/mL] | MIC (Streptococcus pyogenes [9]) [µg/mL] | MIC (Salmonella) [µg/mL] | MIC [10] [µg/mL] | MIC (Streptococcus pneumoniae [11]) [µg/mL] | MIC (Staphylococcus aureus [12]) [µg/mL] | MIC [13] [µg/mL] | bioavailability [14] [%] | MIC (Streptococcus pyogenes [15]) [µg/mL]
1 | O=C(Cc1csc2ccc(Cl)cc12)N[C@@H]1C(=O)N2C(C(=O)O)=C(Cl)CS[C@H]12 | 64 (≈ 144 µM) | 128 (≈ 289 µM) | 0.02 (≈ 0.0451 µM) | 128 (≈ 289 µM) | 1 (≈ 2.26 µM) | 0.125 (≈ 0.282 µM) | 2 (≈ 4.51 µM) | 128 (≈ 289 µM) | 2 (≈ 4.51 µM) | 0.03 (≈ 0.0677 µM) | 0.03 (≈ 0.0677 µM) | 0.015 (≈ 0.0338 µM) | 128 (≈ 289 µM) | 0.25 (≈ 0.564 µM) | 0.015 (≈ 0.0338 µM) | 0.06 (≈ 0.135 µM) | 0.5 (≈ 1.13 µM) | – | –
2 | O=C(Cc1ccsc1)N[C@@H]1C(=O)N2C(C(=O)O)=C(Cl)CS[C@H]12 | 8 (≈ 22.3 µM) | 2 (≈ 5.57 µM) | – | 32 (≈ 89.2 µM) | 1 (≈ 2.79 µM) | 1 (≈ 2.79 µM) | 8 (≈ 22.3 µM) | > 128 | 16 (≈ 44.6 µM) | – | 0.5 (≈ 1.39 µM) | 0.125 (≈ 0.348 µM) | 1 (≈ 2.79 µM) | 1 (≈ 2.79 µM) | 0.125 (≈ 0.348 µM) | – | 4 (≈ 11.1 µM) | 47 | –
3 | COC1=C(C(=O)O)N2C(=O)[C@@H](NC(=O)Cc3csc(N)n3)[C@H]2SC1 | 8 (≈ 21.6 µM) | 8 (≈ 21.6 µM) | – | 32 (≈ 86.4 µM) | 8 (≈ 21.6 µM) | 32 (≈ 86.4 µM) | 32 (≈ 86.4 µM) | 32 (≈ 86.4 µM) | > 128 | – | 8 (≈ 21.6 µM) | 0.5 (≈ 1.35 µM) | 2 (≈ 5.4 µM) | 8 (≈ 21.6 µM) | 2 (≈ 5.4 µM) | – | 128 (≈ 346 µM) | < 5 | –
4 | COC1=C(C(=O)O)N2C(=O)[C@@H](NC(=O)COc3ccccc3)[C@H]2SC1 | > 128 | > 128 | – | > 128 | 4 (≈ 11 µM) | 2 (≈ 5.49 µM) | 32 (≈ 87.8 µM) | > 128 | 16 (≈ 43.9 µM) | – | 2 (≈ 5.49 µM) | 1 (≈ 2.74 µM) | > 128 | 4 (≈ 11 µM) | 1 (≈ 2.74 µM) | – | 8 (≈ 22 µM) | 14 | –
5 | O=C(Cc1ccc(O)cc1)N[C@@H]1C(=O)N2C(C(=O)O)=C(Cl)CS[C@H]12 | 32 (≈ 86.8 µM) | 8 (≈ 21.7 µM) | – | 128 (≈ 347 µM) | 2 (≈ 5.42 µM) | 2 (≈ 5.42 µM) | 16 (≈ 43.4 µM) | > 128 | 128 (≈ 347 µM) | – | 2 (≈ 5.42 µM) | 0.125 (≈ 0.339 µM) | 8 (≈ 21.7 µM) | 2 (≈ 5.42 µM) | 0.25 (≈ 0.678 µM) | – | 8 (≈ 21.7 µM) | 14 | –
6 | O=C(Cc1csc(Cl)n1)N[C@@H]1C(=O)N2C(C(=O)O)=C(Cl)CS[C@H]12 | – | – | – | 64 (≈ 162 µM) | – | – | – | > 128 | – | – | – | – | 8 (≈ 20.3 µM) | – | 0.5 (≈ 1.27 µM) | – | – | 56 | –
7 | C=CC1=C(C(=O)O)N2C(=O)[C@@H](NC(=O)COc3ccccc3)[C@H]2SC1 | > 128 | > 128 | 0.25 (≈ 0.694 µM) | > 128 | 4 (≈ 11.1 µM) | 0.5 (≈ 1.39 µM) | 16 (≈ 44.4 µM) | > 128 | 16 (≈ 44.4 µM) | 0.125 (≈ 0.347 µM) | 0.25 (≈ 0.694 µM) | 0.125 (≈ 0.347 µM) | > 128 | 1 (≈ 2.77 µM) | 0.125 (≈ 0.347 µM) | 0.25 (≈ 0.694 µM) | 8 (≈ 22.2 µM) | 36 | –
8 | COCC1=C(C(=O)O)N2C(=O)[C@@H](NC(=O)COc3ccccc3)[C@H]2SC1 | > 128 | > 128 | – | > 128 | 2 (≈ 5.29 µM) | 0.25 (≈ 0.661 µM) | 0.5 (≈ 1.32 µM) | > 128 | 32 (≈ 84.6 µM) | – | 0.25 (≈ 0.661 µM) | 0.06 (≈ 0.159 µM) | > 128 | 2 (≈ 5.29 µM) | 0.125 (≈ 0.33 µM) | – | 0.5 (≈ 1.32 µM) | 19 | –
9 | O=C(COc1ccccc1)N[C@@H]1C(=O)N2C(C(=O)O)=CCS[C@H]12 | 32 (≈ 95.7 µM) | > 128 | 0.25 (≈ 0.748 µM) | > 128 | 32 (≈ 95.7 µM) | 0.5 (≈ 1.5 µM) | 16 (≈ 47.9 µM) | > 128 | 16 (≈ 47.9 µM) | 0.25 (≈ 0.748 µM) | 0.5 (≈ 1.5 µM) | 0.5 (≈ 1.5 µM) | > 128 | 8 (≈ 23.9 µM) | 1 (≈ 2.99 µM) | 0.5 (≈ 1.5 µM) | 2 (≈ 5.98 µM) | 22 | –
10 | C=CC1=C(C(=O)O)N2C(=O)[C@@H](NC(=O)Cc3csc(N)n3)[C@H]2SC1 | 4 (≈ 10.9 µM) | 2 (≈ 5.46 µM) | – | – | 4 (≈ 10.9 µM) | 1 (≈ 2.73 µM) | 8 (≈ 21.8 µM) | 128 (≈ 349 µM) | 16 (≈ 43.7 µM) | – | 1 (≈ 2.73 µM) | 0.125 (≈ 0.341 µM) | 2 (≈ 5.46 µM) | 2 (≈ 5.46 µM) | 0.5 (≈ 1.36 µM) | – | 8 (≈ 21.8 µM) | 25 | –
11 | Cc1nc(CC(=O)N[C@@H]2C(=O)N3C(C(=O)O)=C(Cl)CS[C@H]23)cs1 | – | – | – | 64 (≈ 171 µM) | – | – | – | > 128 | – | – | – | – | 4 (≈ 10.7 µM) | – | 1 (≈ 2.67 µM) | – | – | 66 | –
12 | O=C(COc1ccc(O)cc1)N[C@@H]1C(=O)N2C(C(=O)O)=C(Cl)CS[C@H]12 | 64 (≈ 166 µM) | > 128 | – | 64 (≈ 166 µM) | 2 (≈ 5.2 µM) | 1 (≈ 2.6 µM) | 128 (≈ 333 µM) | > 128 | 128 (≈ 333 µM) | – | 0.5 (≈ 1.3 µM) | 0.06 (≈ 0.156 µM) | 64 (≈ 166 µM) | 1 (≈ 2.6 µM) | 0.125 (≈ 0.325 µM) | – | 16 (≈ 41.6 µM) | 21 | –
13 | O=C(Cc1ccccc1)N[C@@H]1C(=O)N2C(C(=O)O)=CCS[C@H]12 | 8 (≈ 25.1 µM) | 4 (≈ 12.6 µM) | 1 (≈ 3.14 µM) | 64 (≈ 201 µM) | 4 (≈ 12.6 µM) | 1 (≈ 3.14 µM) | 16 (≈ 50.3 µM) | 64 (≈ 201 µM) | 32 (≈ 101 µM) | 0.25 (≈ 0.785 µM) | 1 (≈ 3.14 µM) | 0.25 (≈ 0.785 µM) | 8 (≈ 25.1 µM) | 1 (≈ 3.14 µM) | 1 (≈ 3.14 µM) | 1 (≈ 3.14 µM) | 4 (≈ 12.6 µM) | 12 | –
14 | CC1=C(C(=O)O)N2C(=O)[C@@H](NC(=O)[C@H](N)c3ccccc3)[C@H]2SC1 [CEPHALEXIN ANHYDROUS] | – | – | 4 (≈ 11.5 µM) | – | – | – | – | – | – | – | – | – | – | – | – | 1 (≈ 2.88 µM) | – | – | 0.5 (≈ 1.44 µM)

From ChEMBL document CHEMBL1123985, “Oral absorption of cephalosporin antibiotics. 1. Synthesis, biological properties, and oral bioavailability of 7-(arylacetamido)-3-chloro cephalosporins in animals” (J Med Chem, 1988)
